ChEMBL document CHEMBL5356993, “Novel pyrazolo[3,4-d]pyrimidine derivatives: design, synthesis, anticancer evaluation, VEGFR-2 inhibition, and antiangiogenic activity” (RSC Med Chem, 2023)

Experiments:
A498 = test: Antiproliferative activity against human A498 cells assessed as cell growth inhibition at 10 uM incubated for 48 hrs by SRB assay relative to control; type: functional; settings: read-out: GI
Summary of the method: (§1)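 Cells plated in 96-well plates at […] cells/well and preincubated 24 h at 37 °C, 5% CO2. Time-zero plates were TCA-fixed. Compound was diluted in medium with 50 µg/mL gentamicin and cells exposed for 48 h. Adherent cells fixed with 10% final TCA; suspension cells with 16% final TCA. Plates stained with 0.4% SRB in 1% acetic acid, dye solubilized in 10 mM Trizma, absorbance read at 515 nm. Percent growth calculated against time-zero and control.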

UACC-62 = test: Antiproliferative activity against human UACC-62 cells assessed as cell growth inhibition at 10 uM incubated for 48 hrs by SRB assay relative to control; type: functional; settings: read-out: GI
Summary of the method: (§2)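 Cells pre-incubated 24 h at 37°C, 5% CO2, then exposed to compound (DMSO stock diluted in medium with 50 µg/mL gentamicin) for 48 h. Adherent cells fixed with cold TCA (final 10%, 60 min, 4°C); suspension cells fixed with 16% TCA final. Stained with 0.4% SRB in 1% acetic acid for 10 min, dye solubilized in 10 mM Trizma base, absorbance read at 515 nm. Growth calculated against time-zero and untreated control plates.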

NCI-H460 = test: Antiproliferative activity against human NCI-H460 cells assessed as cell growth inhibition at 10 uM incubated for 48 hrs by SRB assay relative to control; type: functional; settings: read-out: GI
NCI-H226 = test: Antiproliferative activity against human NCI-H226 cells assessed as cell growth inhibition at 10 uM incubated for 48 hrs by SRB assay relative to control; type: functional; settings: read-out: GI; summary of the method: as §1
OVCAR-4 = test: Antiproliferative activity against human OVCAR-4 cells assessed as cell growth inhibition at 10 uM incubated for 48 hrs by SRB assay relative to control; type: functional; settings: read-out: GI
NCI-H23 = test: Antiproliferative activity against human NCI-H23 cells assessed as cell growth inhibition at 10 uM incubated for 48 hrs by SRB assay relative to control; type: functional; settings: read-out: GI
COLO 205 = test: Antiproliferative activity against human COLO 205 cells assessed as cell growth inhibition at 10 uM incubated for 48 hrs by SRB assay relative to control; type: functional; settings: read-out: GI
HOP-62 = test: Antiproliferative activity against human HOP-62 cells assessed as cell growth inhibition at 10 uM incubated for 48 hrs by SRB assay relative to control; type: functional; settings: read-out: GI
A549 = test: Antiproliferative activity against human A549 cells assessed as cell growth inhibition at 10 uM incubated for 48 hrs by SRB assay relative to control; type: functional; settings: read-out: GI
UACC-257 = test: Antiproliferative activity against human UACC-257 cells assessed as cell growth inhibition at 10 uM incubated for 48 hrs by SRB assay relative to control; type: functional; settings: read-out: GI; summary of the method: as §2
786-0 = test: Antiproliferative activity against human 786-0 cells assessed as cell growth inhibition at 10 uM incubated for 48 hrs by SRB assay relative to control; type: functional; settings: read-out: GI
EKVX = test: Antiproliferative activity against human EKVX cells assessed as cell growth inhibition at 10 uM incubated for 48 hrs by SRB assay relative to control; type: functional; settings: read-out: GI
SF-268 = test: Antiproliferative activity against human SF-268 cells assessed as cell growth inhibition at 10 uM incubated for 48 hrs by SRB assay relative to control; type: functional; settings: read-out: GI
SNB-75 = test: Antiproliferative activity against human SNB-75 cells assessed as cell growth inhibition at 10 uM incubated for 48 hrs by SRB assay relative to control; type: functional; settings: read-out: GI; summary of the method: as §2
SNB-19 = test: Antiproliferative activity against human SNB-19 cells assessed as cell growth inhibition at 10 uM incubated for 48 hrs by SRB assay relative to control; type: functional; settings: read-out: GI; summary of the method: as §2
SW-620 = test: Antiproliferative activity against human SW620 cells assessed as cell growth inhibition at 10 uM incubated for 48 hrs by SRB assay relative to control; type: functional; settings: read-out: GI; summary of the method: as §2
K562 = test: Antiproliferative activity against human K562 cells assessed as cell growth inhibition at 10 uM incubated for 48 hrs by SRB assay relative to control; type: functional; settings: read-out: GI
T47D = test: Antiproliferative activity against human T47D cells assessed as cell growth inhibition at 10 uM incubated for 48 hrs by SRB assay relative to control; type: functional; settings: read-out: GI; summary of the method: as §2
HT-29 = test: Antiproliferative activity against human HT-29 cells assessed as cell growth inhibition at 10 uM incubated for 48 hrs by SRB assay relative to control; type: functional; settings: read-out: GI; summary of the method: as §1
NCI/ADR-RES = test: Antiproliferative activity against human NCI-ADR-RES cells assessed as cell growth inhibition at 10 uM incubated for 48 hrs by SRB assay relative to control; type: functional; settings: read-out: GI
HOP-92 = test: Antiproliferative activity against human HOP-92 cells assessed as cell growth inhibition at 10 uM incubated for 48 hrs by SRB assay relative to control; type: functional; settings: read-out: GI; summary of the method: as §1
HCT-116 = test: Antiproliferative activity against human HCT-116 cells assessed as cell growth inhibition at 10 uM incubated for 48 hrs by SRB assay relative to control; type: functional; settings: read-out: GI
SF-539 = test: Antiproliferative activity against human SF-539 cells assessed as cell growth inhibition at 10 uM incubated for 48 hrs by SRB assay relative to control; type: functional; settings: read-out: GI; summary of the method: as §1
LOX IMVI = test: Antiproliferative activity against human LOX IMVI cells assessed as cell growth inhibition at 10 uM incubated for 48 hrs by SRB assay relative to control; type: functional; settings: read-out: GI
MDA-MB-435 = test: Antiproliferative activity against human MDA-MB-435 cells assessed as cell growth inhibition at 10 uM incubated for 48 hrs by SRB assay relative to control; type: functional; settings: read-out: GI
[1] = Selectivity index, ratio of IC50 for human MCF-10A cells to IC50 for human MDA-MB-468 cells; settings: MCF-10A cells versus MDA-MB-468 cells
MDA-MB-468 = test: Cytotoxicity against human MDA-MB-468 cells assessed as cell growth inhibition incubated for 72 hrs by MTT assay; type: functional, cell-based; settings: MDA-MB-468, 72 h
[2] = target: Vascular endothelial growth factor receptor 2 (Homo sapiens, UniProt P35968); test: Inhibition of VEGFR-2 (unknown origin) incubated for 45 mins by Kinase-Glo Max assay
Vascular endothelial growth factor receptor 2, sequence (P35968 whole entry): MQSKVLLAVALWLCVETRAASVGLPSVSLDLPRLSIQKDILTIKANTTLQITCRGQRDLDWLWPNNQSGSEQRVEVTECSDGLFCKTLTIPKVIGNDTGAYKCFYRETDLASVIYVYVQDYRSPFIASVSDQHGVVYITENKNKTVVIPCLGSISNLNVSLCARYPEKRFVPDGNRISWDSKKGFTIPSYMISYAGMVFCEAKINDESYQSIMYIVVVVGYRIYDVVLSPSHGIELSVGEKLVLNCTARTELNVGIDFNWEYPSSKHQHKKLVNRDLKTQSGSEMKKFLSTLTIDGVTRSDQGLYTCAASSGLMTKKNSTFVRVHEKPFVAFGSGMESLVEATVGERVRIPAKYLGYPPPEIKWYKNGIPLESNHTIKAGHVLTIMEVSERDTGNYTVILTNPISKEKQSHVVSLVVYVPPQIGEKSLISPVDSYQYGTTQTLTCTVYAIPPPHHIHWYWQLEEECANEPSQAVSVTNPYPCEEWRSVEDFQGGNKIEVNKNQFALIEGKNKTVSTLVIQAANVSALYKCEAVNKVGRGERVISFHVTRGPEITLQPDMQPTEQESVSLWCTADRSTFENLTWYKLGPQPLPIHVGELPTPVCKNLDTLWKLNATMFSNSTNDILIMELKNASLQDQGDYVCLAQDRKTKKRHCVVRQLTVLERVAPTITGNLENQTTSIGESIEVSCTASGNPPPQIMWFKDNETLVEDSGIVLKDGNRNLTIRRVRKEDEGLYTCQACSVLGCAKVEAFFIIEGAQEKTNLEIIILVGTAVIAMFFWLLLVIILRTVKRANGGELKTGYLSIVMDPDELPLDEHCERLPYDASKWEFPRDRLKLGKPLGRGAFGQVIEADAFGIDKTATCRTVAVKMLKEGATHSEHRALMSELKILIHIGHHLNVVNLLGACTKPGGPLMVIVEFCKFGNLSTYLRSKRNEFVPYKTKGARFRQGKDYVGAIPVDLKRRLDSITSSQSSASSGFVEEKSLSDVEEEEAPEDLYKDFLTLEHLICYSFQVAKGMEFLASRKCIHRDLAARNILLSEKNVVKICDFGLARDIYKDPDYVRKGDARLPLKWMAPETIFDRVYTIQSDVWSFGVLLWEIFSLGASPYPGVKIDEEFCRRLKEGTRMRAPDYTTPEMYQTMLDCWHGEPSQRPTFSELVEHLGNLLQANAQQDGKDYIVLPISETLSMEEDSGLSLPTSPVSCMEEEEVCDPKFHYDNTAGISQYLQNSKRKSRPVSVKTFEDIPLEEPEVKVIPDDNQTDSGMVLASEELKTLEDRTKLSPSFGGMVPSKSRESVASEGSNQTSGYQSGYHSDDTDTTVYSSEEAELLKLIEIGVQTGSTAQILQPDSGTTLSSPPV

[3] = Cytotoxicity against human MCF-10A cells assessed as cell growth inhibition incubated for 72 hrs by MTT assay

SMILES	inhibition of growth at 10 µM (A498)	inhibition of growth at 10 µM (UACC-62)	inhibition of growth at 10 µM (NCI-H460)	inhibition of growth at 10 µM (NCI-H226)	inhibition of growth at 10 µM (OVCAR-4)	inhibition of growth at 10 µM (NCI-H23)	inhibition of growth at 10 µM (COLO 205)	inhibition of growth at 10 µM (HOP-62)	inhibition of growth at 10 µM (A549)	inhibition of growth at 10 µM (UACC-257)	inhibition of growth at 10 µM (786-0)	inhibition of growth at 10 µM (EKVX)	inhibition of growth at 10 µM (SF-268)	inhibition of growth at 10 µM (SNB-75)	inhibition of growth at 10 µM (SNB-19)	inhibition of growth at 10 µM (SW-620)	inhibition of growth at 10 µM (K562)	inhibition of growth at 10 µM (T47D)	inhibition of growth at 10 µM (HT-29)	inhibition of growth at 10 µM (NCI/ADR-RES)	further results
Cc1nc2c(cnn2-c2ccccc2)c(=O)n1-c1ccc(N2C(=O)c3ccccc3C2=O)cc1	< 15%	< 15%	< 15%	< 15%	< 15%	< 15%	< 15%	< 15%	< 15%	< 15%	< 15%	< 15%	< 15%	< 15%	< 15%	< 15%	< 15%	< 15%	< 15%	< 15%	inhibition of growth at 10 µM (HOP-92): < 15%; inhibition of growth at 10 µM (HCT-116): < 15%; inhibition of growth at 10 µM (SF-539): < 15%; inhibition of growth at 10 µM (LOX IMVI): < 15%; inhibition of growth at 10 µM (MDA-MB-435): < 15%
Cc1ccc(C(=O)Nc2ccc(-n3c(C)nc4c(cnn4-c4ccccc4)c3=O)cc2)cc1	< 15%	39.2%	24.6%	45.2%	50.2%	46.5%	22.6%	21.2%	34.2%	58%	< 15%	69.5%	< 15%	17.2%	17.9%	< 15%	68.8%	65.4%	28.8%	47.3%	selectivity ratio [1]: 3.63; IC50 (MDA-MB-468): 16 µM; IC50 [2]: 0.261 µM; inhibition of growth at 10 µM (HOP-92): < 15%; inhibition of growth at 10 µM (HCT-116): 48.5%; inhibition of growth at 10 µM (SF-539): 18.6%; inhibition of growth at 10 µM (LOX IMVI): 32.8%; inhibition of growth at 10 µM (MDA-MB-435): 29.4%; IC50 at 72 h [3]: 58.2 µM
Cc1nc2c(cnn2-c2ccccc2)c(=O)n1-c1ccc(NC(=O)c2ccc([N+](=O)[O-])cc2)cc1	19.6%	39.6%	26.4%	50.8%	48.2%	50.6%	25.9%	< 15%	33%	50.8%	16.3%	69.3%	< 15%	32.9%	25.4%	< 15%	68.8%	66.5%	21.6%	47.2%	inhibition of growth at 10 µM (HOP-92): < 15%; inhibition of growth at 10 µM (HCT-116): 55.6%; inhibition of growth at 10 µM (SF-539): 18.7%; inhibition of growth at 10 µM (LOX IMVI): 34.1%; inhibition of growth at 10 µM (MDA-MB-435): 33.6%
Cc1nc2c(cnn2-c2ccccc2)c(=O)n1-c1ccc(/N=C2\C(=O)Nc3ccccc32)cc1	< 15%	36.2%	< 15%	24.7%	43.9%	30.7%	< 15%	< 15%	< 15%	29.3%	< 15%	52.1%	< 15%	< 15%	36%	< 15%	34.4%	38.3%	< 15%	< 15%	inhibition of growth at 10 µM (HOP-92): 17.6%; inhibition of growth at 10 µM (HCT-116): 17.9%; inhibition of growth at 10 µM (SF-539): 20.9%; inhibition of growth at 10 µM (LOX IMVI): 18.3%; inhibition of growth at 10 µM (MDA-MB-435): < 15%
